High-throughput results as filed in PubChem BioAssay.
SR-BI HDL uptake: inhibitors of SR-BI mediated HDL lipid uptake, primary screen, ldlA[mSR-BI] cells, fluorescence, single point; Scavenger receptor class B member 1 (Mus musculus), Q61009; actives 0.96% (n = 320,000); ldlA[mSR-BI] CHO cells, DiI-HDL uptake fluorescence, 3 h; inhibition, % at 12.5 µM;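 active = mean replicate inhibition of at least 70% and a set share of replicates each scoring 70 or more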
SR-BI uptake up: activators of SR-BI mediated DiI-HDL uptake, primary screen, ldlA[mSR-BI] CHO cells, DiI fluorescence. 3 h; 100 = double the neutral-control signal. actives 0.096% (n = 320,000). activation, % at 12.5 µM;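 active = mean replicate activation of at least 60% and every replicate at or above 60%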
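system = CHO ldlA[mSR-BI] cells, LDL receptor-null, SR-BI overexpressing | medium = Ham's F12 with 0.5% BSA, HEPES 25 mM, pH 7.4 | probe or stimulus = DiI-HDL 10 µg/mL | compound dosing = single-point compound dose | incubation = compound exposure 3 h, 37 °C | technique = DiI fluorescence, bottom read | read-out = cell-associated DiI fluorescence as measure of HDL uptake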
CAL PDZ FP-1: CAL PDZ peptide-binding inhibitors, primary screen, biochemical, fluorescence polarization, Cer-tagged CAL PDZ, HTS. Golgi-associated PDZ and coiled-coil motif-containing protein (Homo sapiens), Q9HD26. purified CAL PDZ, TMR-peptide fluorescence polarization, 1 h. inhibition, % at 20 µM. actives 0.02% (n = 330,000);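 active = highest replicate inhibition of at least 40%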
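material = purified tagged CAL PDZ domain construct (CerCALP) | buffer or medium = sodium phosphate/NaCl buffer pH 7.4 with TCEP, IgG, Thesit | reagent = TMR-labelled reporter peptide T*-PRC34 bound in PDZ groove | incubation = 1 h room-temperature incubation prior to read | measured by = fluorescence polarization (mP) | evaluation = percent inhibition from loss of millipolarization | control set = unlabelled peptide and DMSO controls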
CAL PDZ FP-2: untagged CAL PDZ binding inhibitors, primary screen, biochemical, fluorescence polarization, HTS; inhibition, % at 24.9 µM; purified CAL PDZ, TMR-peptide fluorescence polarization, 1 h; actives 0.92% (n = 300,000);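 active = mean inhibition of at least 30% with at least half of replicates also reaching 30%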
ATG4B inhibitor: ATG4B protease inhibitors, primary screen, biochemical, fluorescence, uHTS | Cysteine protease ATG4B (Homo sapiens), Q9Y4P1 | ATG4B cleavage of LC3-PLA2, NBD-HPC fluorescence, 1 h | inhibition, % at 8.33 µM | actives 0.51% (n = 340,000) | AID 504462, 2011; in the data active = inhibition above about 40%
Target sequence (Q9Y4P1 whole entry, looked up): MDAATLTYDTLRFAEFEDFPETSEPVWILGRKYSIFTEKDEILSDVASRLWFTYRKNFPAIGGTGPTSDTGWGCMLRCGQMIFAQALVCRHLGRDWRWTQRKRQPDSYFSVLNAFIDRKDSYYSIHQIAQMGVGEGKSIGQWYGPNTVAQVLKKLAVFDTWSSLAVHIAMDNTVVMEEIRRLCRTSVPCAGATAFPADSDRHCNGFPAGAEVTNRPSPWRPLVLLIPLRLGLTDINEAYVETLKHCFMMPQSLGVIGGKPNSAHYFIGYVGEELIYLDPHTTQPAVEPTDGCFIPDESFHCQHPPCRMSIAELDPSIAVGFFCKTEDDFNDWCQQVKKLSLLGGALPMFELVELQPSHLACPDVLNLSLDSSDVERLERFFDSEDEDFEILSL
ATG4B conf: ATG4B protease inhibitors, retest, confirmation, biochemical, fluorescence, single concentration | ATG4B protease fluorescent substrate cleavage assay | actives 92% (n = 320) | shares compounds with ATG4B inhibitor | inhibition, % at 8.33 µM; in the data active = inhibition above about 39%
PLA2 counter: PLA2 enzyme inhibition, counter-screen for ATG4B inhibitor project, biochemical, single concentration, uHTS hits; shares compounds with ATG4B inhibitor; purified PLA2, NBD-C6-HPC fluorescence, 45 min; actives 66% (n = 1,600); inhibition, % at 8.33 µM; in the data active = inhibition above about 50%
Target sequence (P04054 whole entry, looked up): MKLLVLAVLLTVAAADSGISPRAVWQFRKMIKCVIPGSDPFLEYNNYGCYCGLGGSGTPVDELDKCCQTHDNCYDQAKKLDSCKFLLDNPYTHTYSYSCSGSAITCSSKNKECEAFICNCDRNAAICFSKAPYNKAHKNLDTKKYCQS
A number is an active result; n = inactive; x = no result shown. Most compounds without a hit are left out; they make up all but 2.3% or so of the library.

SMILES	SR-BI HDL uptake	SR-BI uptake up	CAL PDZ FP-1	CAL PDZ FP-2	ATG4B inhibitor	PLA2 counter	others
CCCCCCCCCCCCCCCC[N+](C)(C)CCl	n	n	n	n	56.0	n	ATG4B conf=57.0
c1ccc(CNCCCNCCCCNCCCNCc2ccccc2)cc1	n	n	n	n	n	x
Cc1ccccc1N1C(=O)CN(Cc2sccc2C)C1=S	n	n	n	n	65	79
CCOc1ccc(CNC2CCCCCCC2)cc1OC	n	n	x	n	n	x
CCc1nc(N2CCN(Cc3ccc4c(c3)OCO4)CC2)c2oc3ccccc3c2n1	n	n	n	n	49	70
CCOC(=O)C1CCCN(C(=O)c2ccc3oc(CCc4ccccc4)nc3c2)C1 (configuration not stated)	n	n	n	n	n	x
CC(C)(C)c1ccc(OCc2ccc(C(=O)N/N=C3\CC4CC=CC34)cc2)cc1 (configuration not stated)	78.7	n	n	n	48.8	55.6
COc1ccc(CCNC(=O)c2ccc(NC(=O)CC3SC(N4CCCC4)=NC3=O)cc2)cc1OC (configuration not stated)	n	n	n	n	n	x
Cc1onc(-c2ccccc2Cl)c1C(=O)N(C)Cc1ccccc1	n	n	n	n	n	x
Cc1cc(NC(=O)CSc2nnc(-c3ccc(Br)o3)n2Cc2ccccc2)no1	n	n	n	n	n	x
COc1ccc(N2C(=O)c3ccccc3NC23CCC(C)CC3)cc1 (configuration not stated)	n	n	n	n	45.0	n	ATG4B conf=61.1
O=c1cc(-c2ccccc2Cl)oc2c(NS(=O)(=O)c3ccccc3C(F)(F)F)ccc(O)c12	n	n	n	n	42	53
COc1cc(C(=O)N/N=C/c2coc3ccc(Cl)cc3c2=O)ccc1O	n	n	n	n	50.5	n	ATG4B conf=n
CC(C)/C=C/CN1CCN(CCCc2ccccc2)C(CCO)C1 (configuration not stated)	n	n	n	n	n	x
CCOc1ccccc1N(CC(=O)N1CCCC1)S(C)(=O)=O	n	n	n	x	n	x
COc1ccc(NC(=O)CN(C)C(=O)c2ccc(OCc3ccccc3)c(OC)c2)cc1	n	n	n	n	n	x
S=C(NCc1ccccc1)NCc1cccc(Cl)c1	n	n	n	n	63.9	77.6
COc1ccccc1C(=O)NNC(=S)NC(=O)c1cccs1	n	n	n	n	x	x
CCOC(=O)N1CCC(n2c(=S)[nH]c3cc(OC)c(OC)cc3c2=O)CC1	n	n	n	x	n	x
Cc1ccc(S(=O)(=O)Nc2ccc(-c3nnc(SCc4ccccc4Cl)o3)cc2)cc1	n	n	n	n	51.5	n
Cc1ccc(S(=O)(=O)NCc2c(Cl)cccc2Oc2ccccc2)cc1	n	n	n	x	63.1	58.9
N#Cc1cc2c(nc1SCC(=O)Nc1sc3c(c1C#N)CCC3)CCC2	x	x	n	n	n	x
O=C(NNc1cccc(Cl)n1)Nc1ccc(F)cc1	n	n	n	n	n	x
CC(C)c1ccc(NC2CCCN(C(=O)c3ccco3)C2)cc1 (configuration not stated)	n	n	n	n	54	53
COc1cccc(N2C(=O)CN(Cc3cc(OC)c(OC)c(OC)c3)C2=S)c1	n	n	n	n	n	x
SMILES	SR-BI HDL uptake	SR-BI uptake up	CAL PDZ FP-1	CAL PDZ FP-2	ATG4B inhibitor	PLA2 counter	others
CC(C)Oc1ccc(C(CC(=O)NCc2ccco2)c2ccccc2)cc1 (configuration not stated)	n	n	n	x	43.9	n	ATG4B conf=64.7
Cc1c(Cl)cccc1Nc1ccccc1C(=O)O	n	n	n	n	43.7	n	ATG4B conf=56.7
O=C(CC1S/C(=N/N=C/c2cccs2)NC1=O)Nc1ccc(Cl)c(Cl)c1 (configuration not stated)	n	n	n	n	61	n	ATG4B conf=59
O=S(=O)(c1cccs1)N1CCN(c2ccccc2Cl)CC1	n	n	n	x	44.9	63.6
O=C(Nc1ccnn1C1CCN(C(=O)c2ccc(F)cc2)CC1)C1CCOC1 (configuration not stated)	n	n	n	n	n	x
O=C(NCc1ccc(Cl)cc1)N1CCN(S(=O)(=O)c2ccccc2)CC1	n	n	n	n	n	x
Cn1cccc1C(=O)NC(=O)COC(=O)CC12CC3CC(CC(C3)C1)C2	n	n	n	n	62.1	53.9
Fc1cccc(Cl)c1CNc1ccc(N2CCCC2)cc1	n	n	n	n	59	58
S=C(NCc1ccccc1)NCC1COc2ccccc2O1 (configuration not stated)	n	n	n	x	52.8	61.1
COc1ccc(C)cc1S(=O)(=O)N1CCN(C)CC1c1ccccc1 (configuration not stated)	n	n	n	x	n	x
O=C1C=C(N2CCOCC2)c2ccccc2C1=O	n	n	n	n	64	n	ATG4B conf=53
CC(C)C[C@H](NC(=O)N1CCN(c2ccccc2)CC1)C(=O)O	n	n	n	n	n	x
Cc1ccc(S(=O)(=O)N2CCOCC2)cc1C(=O)NC1CCN(Cc2ccccc2)CC1	n	n	n	n	n	x
CCN1C(C(=O)c2ccccc2)=C(Nc2ccccc2C)c2ccccc2S1(=O)=O	n	n	n	n	50.8	55.1
CC(=O)c1cccc(OCC(=O)N(CCC2=CCCCC2)c2c(N)n(Cc3ccccc3)c(=O)[nH]c2=O)c1	n	n	n	n	n	x
CC(C)(C)c1[nH]nc2c1C(c1ccc(OC(=O)c3ccco3)cc1)C(C#N)=C(N)O2 (configuration not stated)	n	n	n	n	83.1	85.9
O=C(COc1ccccc1-c1ccccc1)NCc1cccc(Cl)c1	n	n	n	n	56.1	n	ATG4B conf=57.0
Cc1cccc(NC(=S)NCc2ccccc2Cl)c1C	n	n	x	n	n	x
Cc1c(C)c(C)c(CO/N=C/c2cccs2)c(C)c1C	n	n	n	n	60.3	n	ATG4B conf=66.5
O=Cc1cc(Cl)ccc1OCCN1CCC(Cc2ccccc2)CC1	n	n	n	n	84.4	86.8
S=C(NCC1COc2ccccc2O1)Nc1ccccc1 (configuration not stated)	n	n	n	n	n	x
